ChEMBL document CHEMBL4665630, “Synthesis and biological evaluation of anthraquinone derivatives as allosteric phosphoglycerate mutase 1 inhibitors for cancer treatment” (Eur J Med Chem, 2019)

How the values were obtained:
[1] = biological target: Phosphoglycerate mutase 1 (Homo sapiens, UniProt P18669); assay: Inhibition of human recombinant PGAM1 by measuring decrease in OD by enzyme based assay
Method in brief: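 C-terminal His6-tagged PGAM1, Ni-NTA purified, 4.6 nM, preincubated with inhibitor in DMSO; coupled enolase/pyruvate kinase M2/LDH system in 100 mM Tris-HCl, 100 mM KCl, 5 mM MgCl2, 1 mM ADP, 0.2 mM NADH, 4 mM 3PG; NADH loss read at 340 nm. Counter-screen without PGAM1 using 4 mM 2PG. Mean ± s.d., n=3.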

NCI-H1299 = assay: Antiproliferative activity against human H1299 cells assessed as reduction in cell viability measured after 72 hrs by MTT assay; format: functional, cell-based; details: NCI-H1299, 72 h
Method in brief: (§1)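 Cells grown in RPMI-1640 (H1299, PC9) or F-12K (A549) with 10% FBS and penicillin/streptomycin; 2000 H1299 or A549 or 1000 PC9 cells per well, attached 24 h, exposed to inhibitor 72 h; MTT 0.5 mg/mL for 4 h, absorbance at 570 nm; mean ± s.d., n=3.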

PC-9 = assay: Antiproliferative activity against human PC-9 cells assessed as reduction in cell viability measured after 72 hrs by MTT assay; format: functional, cell-based; details: PC-9, 72 h; method in brief: as §1
A549 = assay: Antiproliferative activity against human A549 cells assessed as reduction in cell viability measured after 72 hrs by MTT assay; format: functional, cell-based; details: A549, 72 h; method in brief: as §1

Sequence of Phosphoglycerate mutase 1 (P18669 whole entry): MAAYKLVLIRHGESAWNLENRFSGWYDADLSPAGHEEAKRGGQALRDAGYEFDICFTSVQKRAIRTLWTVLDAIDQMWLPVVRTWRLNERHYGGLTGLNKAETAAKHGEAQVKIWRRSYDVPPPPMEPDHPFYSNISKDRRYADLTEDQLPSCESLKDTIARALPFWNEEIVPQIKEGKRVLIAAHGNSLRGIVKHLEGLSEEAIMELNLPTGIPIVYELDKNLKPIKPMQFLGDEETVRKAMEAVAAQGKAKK

SMILES	IC50 [1] [µM]	IC50 (NCI-H1299) [µM]	IC50 (PC-9) [µM]	IC50 (A549) [µM]
O=C1c2ccccc2C(=O)c2c1cc(NS(=O)(=O)N1CCOCC1)c(O)c2O	> 10			
COc1ccc(S(=O)(=O)Nc2cc3c(c(O)c2O)C(=O)c2ccccc2C3=O)cc1OC	2.81	26.7		
COc1ccc(S(=O)(=O)Nc2cc3c(c(O)c2O)C(=O)c2ccccc2C3=O)c(OC)c1	2.86	20		
CN1CCN(c2ccc(S(=O)(=O)Nc3cc4c(c(O)c3O)C(=O)c3ccccc3C4=O)cc2)CC1	> 10			
CCCCS(=O)(=O)Nc1cc2c(c(O)c1O)C(=O)c1ccccc1C2=O	2.05	38.8		
CS(=O)(=O)Nc1cc2c(c(O)c1O)C(=O)c1ccccc1C2=O	5.37	28.5		
O=C1c2ccccc2C(=O)c2c1cc(NS(=O)(=O)C1CCCCC1)c(O)c2O	1.75	21.8		
O=C1c2ccccc2C(=O)c2c1cc(NS(=O)(=O)c1cccc3cccnc13)c(O)c2O	2.05	47.6		
O=C1c2ccccc2C(=O)c2c1cc(NS(=O)(=O)c1cccc3ccccc13)c(O)c2O	1.29	7.7	18.1	50.5

The next compounds have a lower IC50 [1] than those just listed; values first:

IC50 [1] [µM]	IC50 (NCI-H1299) [µM]	IC50 (PC-9) [µM]	IC50 (A549) [µM]	SMILES
0.63	22.6			O=C1c2ccccc2C(=O)c2c1cc(NS(=O)(=O)c1ccc(F)c(C(F)(F)F)c1)c(O)c2O
0.36	7.7	15.7	25.4	Cc1ccc(S(=O)(=O)Nc2cc3c(c(O)c2O)C(=O)c2ccccc2C3=O)cc1
0.33	10	3	6.3	O=C1c2ccccc2C(=O)c2c1cc(NS(=O)(=O)c1ccc(N3CCCCC3)cc1)c(O)c2O
0.097	4.6	11.5	11.2	O=C1c2ccccc2C(=O)c2c1cc(NS(=O)(=O)c1ccc(C3CCCCC3)cc1)c(O)c2O
